Results from different studies.
Lines come from different studies, so protocols differ.
Cell line: HepG2
Effect on: cell growth or viability

| Compound | method | concentration | time | measurement | value |
| --- | --- | --- | --- | --- | --- |
| COc1ccc(NC(=O)c2c(Nc3ccccc3)sc(C#N)c2NC(=O)CNc2ccc([N+](=O)[O-])cc2)cc1 | SRB | 10 nM | 48 h | viability | 86.4% |
| CCOC(=O)c1ccc(-n2c(C)cc(C)c(C#N)c2=O)cc1 | MTT | 6.25 µM | 24 h | viability | 90.3% |
| COc1ccc(NC(=O)c2c(Nc3ccccc3)sc(C#N)c2NC(=O)CNc2ccc(Br)cc2)cc1 | SRB | 100 µM | 48 h | viability | 39.7% |
| Cc1ccc2nc(-c3ccco3)[nH]c2c1 | MTT | – | 48 h | IC50 | > 100 µM |
| CCOC(=O)c1ccc(-n2c(N)c(C#N)c(CC#N)c(C#N)c2=O)cc1 | MTT | 6.25 µM | 24 h | viability | 71.8% |
| COc1ccc(NC(=O)c2c(Nc3ccccc3)sc(C#N)c2NC(=O)CNc2ccccc2Cl)cc1 | SRB | 1 nM | 48 h | viability | 101% |
| CCOC(=O)c1ccc(-n2c(-c3ccc(C)cc3)cc(-c3ccc(O)cc3)c(C#N)c2=O)cc1 | MTT | 12.5 µM | 24 h | viability | 50.4% |
| Clc1ccccc1-c1nc2ccccc2[nH]1 | MTT | – | 48 h | IC50 | 31.5 µM |
| CCOC(=O)c1ccc(N2C(N)=C(C#N)C3(C(=O)Nc4ccccc43)C(C#N)=C2O)cc1 (stereo not shown) | MTT | 3.125 µM | 24 h | viability | 69.3% |
| Cc1ccc2nc(-c3ccc(F)cc3)[nH]c2c1 | MTT | – | 48 h | IC50 | 80.4 µM |
| CC(=O)Nc1cccc(-n2c(=O)n(C3CC3)c(=O)c3c(Nc4ccc(I)cc4F)n(C)c(=O)c(C)c32)c1 | resazurin | 25 nM | 72 h | viability | 42.6% |
| COc1ccc(NC(=O)c2c(Nc3ccccc3)sc(C(=O)NN=Cc3ccc(OC)c(O)c3)c2NC(C)=O)cc1 | SRB | 1 nM | 48 h | viability | 100% |
| COc1ccc(-c2nc3ccccc3n2Cc2ccccc2)cc1OC | MTT | – | – | IC50 | 19.9 µM |
